Bounds are passed on as bounds.

A short description of data set [1]: Plasma clearance was measured in rat. The data set is classed as ADME, organism-based. The following applies: read-out: Clp. In short, it runs like this: (§1)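 Pharmacokinetics in rat, dog and monkey. Dosing was iv 1 mpk and po 2 mpk.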
The target of data set [2] is Dipeptidyl peptidase 9 (Homo sapiens, UniProt Q86TI2). The data set can be described thus: In vitro inhibitory concentration was measured against dipeptidylpeptidase 9.
Chain of Dipeptidyl peptidase 9 (Q86TI2 whole entry): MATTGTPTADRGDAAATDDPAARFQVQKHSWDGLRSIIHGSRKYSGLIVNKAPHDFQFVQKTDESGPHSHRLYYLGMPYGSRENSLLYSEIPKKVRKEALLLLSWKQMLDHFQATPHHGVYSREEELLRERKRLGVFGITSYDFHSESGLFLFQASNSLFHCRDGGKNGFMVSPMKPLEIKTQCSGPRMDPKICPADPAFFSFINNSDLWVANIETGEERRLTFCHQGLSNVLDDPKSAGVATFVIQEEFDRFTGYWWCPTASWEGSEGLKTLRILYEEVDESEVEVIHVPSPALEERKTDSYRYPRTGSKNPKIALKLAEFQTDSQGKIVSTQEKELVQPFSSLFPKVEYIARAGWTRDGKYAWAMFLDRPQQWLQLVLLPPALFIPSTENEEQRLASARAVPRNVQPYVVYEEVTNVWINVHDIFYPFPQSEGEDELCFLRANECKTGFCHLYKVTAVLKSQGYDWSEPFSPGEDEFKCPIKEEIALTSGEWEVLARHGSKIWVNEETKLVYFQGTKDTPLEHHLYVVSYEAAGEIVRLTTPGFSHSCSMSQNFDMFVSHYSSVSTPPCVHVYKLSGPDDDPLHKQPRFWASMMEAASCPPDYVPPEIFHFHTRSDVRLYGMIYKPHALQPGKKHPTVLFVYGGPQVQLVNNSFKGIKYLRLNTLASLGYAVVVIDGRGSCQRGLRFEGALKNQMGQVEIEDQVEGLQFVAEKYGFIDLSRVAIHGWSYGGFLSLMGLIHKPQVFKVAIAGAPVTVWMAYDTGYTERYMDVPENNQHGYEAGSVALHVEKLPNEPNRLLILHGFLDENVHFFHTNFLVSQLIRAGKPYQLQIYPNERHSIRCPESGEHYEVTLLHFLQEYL
Data set [3] has as its target Dipeptidyl peptidase 4 (Homo sapiens, UniProt P27487).
Data set [4] deals with Dipeptidyl peptidase 2 (Homo sapiens, UniProt Q9UHL4). The data set can be described thus: In vitro inhibitory concentration was measured against quiescent cell proline dipeptidase.
The nature of data set [5]: Maximum concentration was measured in plasma of rat upon peroral dose of 2 mpk. The class given is ADME, organism-based. Set-up: dose 2 mpk, route oral. The following applies: po, 2 mg/kg. In short, it runs like this:
as §1

Data set [6] can be described thus: Plasma half-life was measured in rat. The data set is classed as ADME, organism-based. In short, it runs like this:
as §1

Data set [7] is described as follows: Oral bioavailability in rat. The class given is ADME, organism-based. The following applies: in vivo. The essentials:
as §1

A short description of data set [8]: Plasma half-life was measured in plasma of rat. The data set is classed as ADME, cell-free. The essentials:
as §1

A short description of data set [9]: Maximum concentration was measured in plasma of dog upon peroral dose of 2 mpk. The class given is ADME, organism-based, Canis lupus familiaris. More on the design: dose 2 mpk, route oral. The following applies: po, 2 mg/kg. In short, it runs like this:
as §1

A short description of data set [10]: Maximum concentration was measured in plasma of monkey upon peroral dose of 2 mpk. Set-up: dose 2 mpk, route oral. As to conditions: cercopithecidae, po, 2 mg/kg. The data set is classed as ADME, organism-based. In short, it runs like this: as §1
A short description of data set [11]: Plasma half-life was measured in dog. The data set is classed as ADME, cell-free, Canis lupus familiaris. The essentials:
as §1

Data set [12] can be described thus: Plasma clearance was measured in dog. The following applies: read-out: Clp. The data set is classed as ADME, organism-based, Canis lupus familiaris. The essentials:
as §1

Data set [13] in a line: Plasma clearance was measured in monkey. The class given is ADME, organism-based. The following applies: cercopithecidae, read-out: Clp. In short, it runs like this:
as §1

Data set [14] is described as follows: Oral bioavailability in dog. As to conditions: in vivo. The class given is ADME, organism-based, Canis lupus familiaris. The essentials:
as §1

Data set [15] is described as follows: Oral bioavailability in monkey. As to conditions: cercopithecidae, in vivo. The data set is classed as ADME, organism-based. In short, it runs like this:
as §1

A short description of data set [16]: Plasma half-life was measured in monkey. The data set is classed as ADME. As to conditions: cercopithecidae. The essentials: as §1
Data set [17] is described as follows: Maximum concentration in plasma of dog upon peroral dose of 2 mpk. Set-up: dose 2 mpk, route oral. The data set is classed as ADME, organism-based, Canis lupus familiaris. As to conditions: po, 2 mg/kg. In short, it runs like this:
as §1

Data set [18] can be described thus: Maximum concentration in plasma of rat upon peroral dose of 2 mpk. The data set is classed as ADME, organism-based. More on the design: dose 2 mpk, route oral. As to conditions: po, 2 mg/kg. In short, it runs like this: as §1
Data set [19] can be described thus: Maximum concentration in plasma of monkey upon peroral dose of 2 mpk. The data set is classed as ADME, organism-based. More on the design: dose 2 mpk, route oral. The following applies: cercopithecidae, po, 2 mg/kg. In short, it runs like this: as §1

Chain of Dipeptidyl peptidase 4 (P27487 whole entry): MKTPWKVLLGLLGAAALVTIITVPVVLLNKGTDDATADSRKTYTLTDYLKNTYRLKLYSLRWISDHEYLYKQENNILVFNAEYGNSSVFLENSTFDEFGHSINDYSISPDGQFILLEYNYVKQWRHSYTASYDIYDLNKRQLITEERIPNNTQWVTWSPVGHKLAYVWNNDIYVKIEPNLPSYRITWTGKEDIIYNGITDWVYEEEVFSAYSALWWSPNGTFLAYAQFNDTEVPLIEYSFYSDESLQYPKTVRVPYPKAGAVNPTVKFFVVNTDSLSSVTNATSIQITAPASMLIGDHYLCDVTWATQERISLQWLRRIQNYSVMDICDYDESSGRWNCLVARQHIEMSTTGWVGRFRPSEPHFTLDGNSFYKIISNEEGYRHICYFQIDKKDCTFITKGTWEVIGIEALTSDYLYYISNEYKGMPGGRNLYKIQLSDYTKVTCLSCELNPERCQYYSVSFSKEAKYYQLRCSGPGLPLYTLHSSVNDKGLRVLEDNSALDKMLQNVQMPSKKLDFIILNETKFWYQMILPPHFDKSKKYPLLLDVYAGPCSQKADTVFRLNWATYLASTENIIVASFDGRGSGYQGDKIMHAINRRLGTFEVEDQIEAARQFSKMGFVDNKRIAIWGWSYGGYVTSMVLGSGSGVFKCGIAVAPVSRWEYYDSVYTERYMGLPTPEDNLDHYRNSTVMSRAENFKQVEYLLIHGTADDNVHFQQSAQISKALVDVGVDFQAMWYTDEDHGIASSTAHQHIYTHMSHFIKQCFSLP

One may read the IC50 as the concentration at which inhibition is half-maximal. One may read the Cmax as the peak of the concentration-time curve. The term half-life denotes the time in which the quantity being followed falls by half. What is called bioavailability is the share of a dose that reaches the circulation, judged against a reference dose that is usually intravenous. Turning to `Cl.N[C@@H](CC(=O)N1CCn2cnnc2C1)Cc1cc(F)c(F)cc1F`, the clearance in data set [1] is 40 mL/min/kg. Besides, the IC50 in data set [2] is above 100 µM; in data set [3], 0.068 µM; in data set [4] it was above 10 µM. In addition, the Cmax in [5] came out at 30 nM. This compound gave a half-life in [6] of 1 h. In addition, in data set [7], the bioavailability was 3%.
As to `N[C@@H](CC(=O)N1CCn2cnnc2C1)Cc1ccc(F)c(F)c1`, the IC50 in data set [2] was above 100 µM; in [3] it was 0.455 µM; in [4], above 10 µM.
Take `N[C@@H](CC(=O)N1CCNCC1)Cc1ccc(F)c(F)c1`: in data set [3], the IC50 was 3.1 µM.
With `Cl.N[C@@H](CC(=O)N1CCn2c(nnc2C(F)(F)F)C1)Cc1ccc(F)c(F)c1`, in data set [1], the clearance was found to be 51 mL/min/kg. Moreover, the IC50 in [2] was above 100 µM; in [4], 98 µM. Besides, the peak level in [5] (Cmax) was 140 nM. Also, the half-life in [6] is 1.8 h. The same compound yielded a bioavailability in data set [7] of 44%.
As for `Cl.N[C@@H](CC(=O)N1CCn2c(nnc2C(F)(F)F)C1)Cc1cc(F)ccc1F`, the clearance in data set [1] worked out at 43 mL/min/kg. The IC50 in data set [2] and in [4] was above 100 µM in each case. This compound also showed a Cmax in [5] of 190 nM. For the same compound, the half-life in data set [8] was 1.6 h. The bioavailability in data set [7] turned out to be 51%.
Take `Cl.N[C@@H](CC(=O)N1CCn2c(nnc2C(F)(F)F)C1)Cc1cc(F)c(F)cc1F`: the Cmax was found to be 2200 nM in data set [9], 330 nM in [5] and 330 nM in data set [10]. Besides, the half-life in [11] is 4.9 h; in data set [6], 1.7 h; in data set [16] it was 3.7 h. Moreover, the clearance in data set [12] was 6 mL/min/kg; in data set [13], 28 mL/min/kg. Also, the bioavailability stood at 100% in data set [14] and 68% in [15].
As for `CCc1nnc2n1CCN(C(=O)C[C@H](N)Cc1ccc(F)c(F)c1)C2.Cl`, the clearance in data set [1] is 45 mL/min/kg; in [12], 13 mL/min/kg; in [13] it was 26 mL/min/kg. For the same compound, the half-maximal inhibitory concentration (IC50) in data set [2] is above 100 µM; in data set [3], 0.231 µM; in data set [4], 64 µM. Besides, the half-life in [11] was 2.3 h; in data set [6], 2.7 h; in data set [16] it was 1.3 h. Further, the Cmax in [17] stood at 730 nM; in data set [18], 10 nM; in data set [19] it was 12 nM. Moreover, the bioavailability in data set [14] came to 33%; in data set [7], 2%; in data set [15] it was 1%.
Regarding `Cl.N[C@@H](CC(=O)N1CCn2c(nnc2C(F)(F)C(F)(F)F)C1)Cc1cc(F)c(F)cc1F`, the clearance in [1] is 58 mL/min/kg. Moreover, the IC50 in [2] is above 100 µM; in data set [3], 0.071 µM; in [4], 78 µM. The compound also showed a Cmax in data set [5] of 160 nM. This compound also gave a half-life in data set [6] of 2.3 h. The compound also came in with a bioavailability in [7] of 61%.
In the case of `Cl.N[C@@H](CC(=O)N1CCn2c(nnc2C(F)(F)C(F)(F)F)C1)Cc1cc(F)ccc1F`, the clearance in data set [1] amounted to 109 mL/min/kg. In addition, the IC50 in data set [2] is above 100 µM; in [3], 0.103 µM; in [4] it was above 100 µM. This compound registered a Cmax in data set [5] of 2 nM. In data set [6], the half-life is 1.5 h. In addition, the bioavailability in data set [7] was 1%.

Values taken from ChEMBL document CHEMBL1141929, “(2R)-4-oxo-4-[3-(trifluoromethyl)-5,6-dihydro[1,2,4]triazolo[4,3-a]pyrazin-7(8H)-yl]-1-(2,4,5-trifluorophenyl)butan-2-amine: a potent, orally active dipeptidyl peptidase IV inhibitor for the treatment of type 2 diabetes” (J Med Chem, 2005).
